1 molecule from ChEMBL document CHEMBL4334447, “Discovery of 4-Aminoquinoline-3-carboxamide Derivatives as Potent Reversible Bruton's Tyrosine Kinase Inhibitors for the Treatment of Rheumatoid Arthritis” (J Med Chem, 2019) can be followed below.

The nature of series [1]: Kinetic aqueous solubility of the compound in pH 7.4 phosphate buffered saline incubated for 24 hrs under shaking condition by HPLC analysis. The format is physicochemical. As to conditions: read-out: Kinetic_solubility. In outline:
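Dry powder shaken 24 h at 25 °C in 0.1 M phosphate buffer, pH 7.4, then filtered through a 0.45 µm membrane. Concentration determined by HPLC against a standard of the compound in DMSO. Mean of three separate assays in triplicate.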

The target in series [2] is Tyrosine-protein kinase BTK (Homo sapiens, UniProt Q06187). Briefly: Reversible inhibition of FAM-labeled peptide binding to full-length human N-terminal GST-tagged BTK (2 to 659 residues) expressed in baculovirus infected Sf21 insect cells at preincubated for 10 mins followed by FAM-labeled peptide addition and measured by off-chip mobility shift assay.
In series [3] the target is Epidermal growth factor receptor (Homo sapiens, UniProt P00533). Nature of the series: Inhibition of recombinant human GST-tagged EGFR cytoplasmic domain (668 to 1210 residues) expressed in baculovirus expression system using Z'-lyte-labelled tyr-4 peptide as substrate measured after 1 hr by FRET assay. In outline:
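Z'-LYTE kinase assay. Compounds tested as 3-fold serial dilutions in aqueous solution containing 4% DMSO. Fluorescence read at 400 nm excitation and 445/520 nm emission. IC50 is the mean of ≥3 assays in triplicate.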

The target in series [4] is T1, Tyrosine-protein kinase ITK/TSK (Homo sapiens, UniProt Q08881).
T1 sequence (Q08881 whole entry): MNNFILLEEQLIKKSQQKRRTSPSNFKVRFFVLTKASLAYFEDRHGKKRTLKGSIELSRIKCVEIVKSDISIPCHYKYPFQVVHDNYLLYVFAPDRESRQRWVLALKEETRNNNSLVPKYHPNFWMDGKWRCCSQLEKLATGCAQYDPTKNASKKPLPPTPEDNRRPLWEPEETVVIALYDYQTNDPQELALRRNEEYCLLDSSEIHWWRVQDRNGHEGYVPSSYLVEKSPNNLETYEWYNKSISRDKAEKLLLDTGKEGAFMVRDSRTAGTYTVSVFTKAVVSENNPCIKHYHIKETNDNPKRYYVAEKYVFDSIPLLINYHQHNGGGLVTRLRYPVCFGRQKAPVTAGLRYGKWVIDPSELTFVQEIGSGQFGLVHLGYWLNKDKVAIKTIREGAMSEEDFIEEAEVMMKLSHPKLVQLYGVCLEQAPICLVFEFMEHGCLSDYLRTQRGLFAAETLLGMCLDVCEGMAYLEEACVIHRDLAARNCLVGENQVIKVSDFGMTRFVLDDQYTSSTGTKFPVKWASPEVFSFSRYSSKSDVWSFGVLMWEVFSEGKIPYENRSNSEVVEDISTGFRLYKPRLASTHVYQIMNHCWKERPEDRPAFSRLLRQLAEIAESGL
Briefly: Inhibition of recombinant human ITK (352 to 617 residues) using myelin basic protein as substrate measured after 40 mins in presence of [gamma33P]ATP by scintillation counting analysis.

Series [5] is described as follows: Inhibition of recombinant mouse full-length BLK V421E mutant using poly(Glu, Tyr) 4:1 as substrate measured after 40 mins in presence of [gamma33P]ATP by scintillation counting analysis. An outline of the steps:
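Radiometric assay with BLK in 50 mM Tris pH 7.5, 0.1 mM EGTA, 0.1 mM Na3VO4, 0.1% mercaptoethanol, 0.1 mg/mL poly(Glu,Tyr) 4:1, 10 mM Mg acetate and [γ-33P]-ATP. Started with Mg/ATP at room temperature; 40 min. Stopped with 0.5% phosphoric acid, filtermat-spotted, washed, scintillation counted. Mean of ≥3 assays in triplicate.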

Series [6] is filed under the species Homo sapiens. Briefly: Selectivity ratio of IC50 for recombinant human ITK (352 to 617 residues) to IC50 for inhibition of FAM-labeled peptide binding to full-length human N-terminal GST-tagged BTK (2 to 659 residues) expressed in baculovirus infected Sf21 insect cells. An outline of the steps:
(§1)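 Ratio of kinase IC50 to BTK IC50. BTK measured by off-chip mobility shift: compound preincubated 10 min with BTK in 50 mM HEPES pH 7.5, 0.01% Brij-35, then FAM-labelled peptide and ATP added, 28 °C. Stopped with EDTA buffer; percent conversion fitted for IC50. Each panel kinase assayed in triplicate.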

The species named for series [7] is Homo sapiens. Briefly: Selectivity ratio of IC50 for recombinant full-length human SRC to IC50 for inhibition of FAM-labeled peptide binding to full-length human N-terminal GST-tagged BTK (2 to 659 residues) expressed in baculovirus infected Sf21 insect cells. An outline of the steps:
as §1

For series [8], the species on record is Homo sapiens. Briefly: Selectivity ratio of IC50 for human full-length recombinant YES to IC50 for inhibition of FAM-labeled peptide binding to full-length human N-terminal GST-tagged BTK (2 to 659 residues) expressed in baculovirus infected Sf21 insect cells. An outline of the steps: as §1
Series [9] in a line: Stability in Sprague-Dawley rat plasma assessed as parent compound remaining at 1 uM measured after 2 hrs by LC-MS/MS analysis. In kind it is ADME, cell-free. The note with it: read-out: Stability. An outline of the steps: (§2)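 Compound at 1 µM initial concentration incubated 2 h at 37 °C in plasma. Quenched with 10 volumes of methanol containing internal standard, then centrifuged. Supernatant diluted with an equal volume of water and analysed by LC-MS/MS. Read-out is % parent remaining. Mean of three separate assays run in triplicate.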

Series [10] in a line: Stability in monkey plasma assessed as parent compound remaining at 1 uM measured after 2 hrs by LC-MS/MS analysis. The format is ADME, cell-free, Macaca mulatta. The note with it: rhesus monkey, read-out: Stability. In outline:
as §2

Series [11] is described as follows: Half life in Sprague-Dawley rat at 2 mg/kg, iv by LC-MS/MS analysis. The format is ADME, organism-based. As to conditions: in vivo. In outline:
(§3)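 Male Sprague-Dawley rats (187-205 g, n=6 per route). IV group: 2 mg/kg by tail vein in 10% DMSO/90% PEG400, fed animals. Oral group: 5 mg/kg as a 0.5% methylcellulose suspension, fasted animals. Jugular cannula blood taken pre-dose and from 0.033 h (iv only) to 24 h. Plasma stored at -20 °C and analysed by LC-MS/MS.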

A short description of series [12]: Oral bioavailability in Sprague-Dawley rat at 5 mg/kg by LC-MS/MS analysis. The note with it: in vivo. In kind it is ADME, organism-based. An outline of the steps:
as §3

A further series relates to Mus musculus. Briefly: Antiarthritic activity in complete freund's adjuvant-induced DBA/1 mouse arthritis model assessed as reduction in paw volume at 10 mg/kg, po qd administered starting from 29 day post-CFA challenge and measured on day 29, 33, 36, 40 and 43 by caliper method. In kind it is functional, organism-based. An outline of the steps:
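Male DBA/1 mice (18-20 g, 4-6 weeks) immunized intradermally at the tail base with bovine type II collagen in CFA on day 0, then challenged with collagen II in IFA on day 20. Randomized on day 29 and dosed orally once daily (n=6 per group) with vehicle as control. Paw thickness measured by caliper on days 29, 33, 36, 40 and 43. Mean ± SEM; Dunnett's test vs vehicle.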

Series [13] can be described thus: Toxicity in complete freund's adjuvant-induced DBA/1 mouse arthritis model assessed as effect on appetite at 10 mg/kg, po qd administered starting from 29 day post-CFA challenge and measured on day 29, 33, 36, 40 and 43. As to conditions: in vivo, 696 h. The format is organism-based. An outline of the steps: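 CIA in male DBA/1 mice: intradermal bovine type II collagen in CFA on day 0, collagen II in IFA boost on day 20. Randomized on day 29 and given oral doses once daily (n=6 per group) alongside vehicle and naive groups. Body weights recorded over the study days.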

In brackets after ≈: the same amount, converted by molar mass. Activity calls are given as the source filed them. The rule behind the calls is not given here.

Epidermal growth factor receptor, sequence (P00533 whole entry, the tested form may be a part): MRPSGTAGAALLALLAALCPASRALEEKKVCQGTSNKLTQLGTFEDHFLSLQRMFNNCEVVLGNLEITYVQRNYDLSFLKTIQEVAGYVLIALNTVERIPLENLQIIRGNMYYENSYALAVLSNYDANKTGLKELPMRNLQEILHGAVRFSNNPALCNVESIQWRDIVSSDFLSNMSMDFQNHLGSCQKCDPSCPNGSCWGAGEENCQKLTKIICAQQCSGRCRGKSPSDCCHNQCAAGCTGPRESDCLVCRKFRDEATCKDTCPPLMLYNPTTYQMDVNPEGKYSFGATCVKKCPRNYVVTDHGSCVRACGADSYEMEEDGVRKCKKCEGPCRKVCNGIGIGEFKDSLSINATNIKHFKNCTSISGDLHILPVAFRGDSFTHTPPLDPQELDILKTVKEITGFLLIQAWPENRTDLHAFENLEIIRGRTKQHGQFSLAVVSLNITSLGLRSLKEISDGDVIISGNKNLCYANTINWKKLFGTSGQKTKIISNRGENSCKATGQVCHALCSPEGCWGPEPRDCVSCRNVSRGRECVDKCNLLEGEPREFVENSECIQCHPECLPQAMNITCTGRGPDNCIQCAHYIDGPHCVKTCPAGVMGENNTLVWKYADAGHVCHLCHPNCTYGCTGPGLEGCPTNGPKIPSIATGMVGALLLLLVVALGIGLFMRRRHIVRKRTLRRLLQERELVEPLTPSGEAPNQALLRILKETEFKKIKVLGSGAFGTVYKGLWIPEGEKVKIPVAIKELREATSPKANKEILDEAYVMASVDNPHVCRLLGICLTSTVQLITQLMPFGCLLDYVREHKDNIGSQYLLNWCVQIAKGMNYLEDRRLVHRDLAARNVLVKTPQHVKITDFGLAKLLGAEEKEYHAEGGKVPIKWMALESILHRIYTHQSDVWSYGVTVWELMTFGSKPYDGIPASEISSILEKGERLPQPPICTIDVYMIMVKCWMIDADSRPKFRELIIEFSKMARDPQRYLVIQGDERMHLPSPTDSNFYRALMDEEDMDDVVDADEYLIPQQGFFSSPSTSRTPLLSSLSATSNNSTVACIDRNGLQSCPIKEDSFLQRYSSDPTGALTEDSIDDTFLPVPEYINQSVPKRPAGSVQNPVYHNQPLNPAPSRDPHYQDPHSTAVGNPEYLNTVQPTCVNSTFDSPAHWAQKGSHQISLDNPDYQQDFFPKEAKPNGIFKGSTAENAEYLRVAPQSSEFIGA
Tyrosine-protein kinase BTK, sequence (Q06187 whole entry, the tested form may be a part): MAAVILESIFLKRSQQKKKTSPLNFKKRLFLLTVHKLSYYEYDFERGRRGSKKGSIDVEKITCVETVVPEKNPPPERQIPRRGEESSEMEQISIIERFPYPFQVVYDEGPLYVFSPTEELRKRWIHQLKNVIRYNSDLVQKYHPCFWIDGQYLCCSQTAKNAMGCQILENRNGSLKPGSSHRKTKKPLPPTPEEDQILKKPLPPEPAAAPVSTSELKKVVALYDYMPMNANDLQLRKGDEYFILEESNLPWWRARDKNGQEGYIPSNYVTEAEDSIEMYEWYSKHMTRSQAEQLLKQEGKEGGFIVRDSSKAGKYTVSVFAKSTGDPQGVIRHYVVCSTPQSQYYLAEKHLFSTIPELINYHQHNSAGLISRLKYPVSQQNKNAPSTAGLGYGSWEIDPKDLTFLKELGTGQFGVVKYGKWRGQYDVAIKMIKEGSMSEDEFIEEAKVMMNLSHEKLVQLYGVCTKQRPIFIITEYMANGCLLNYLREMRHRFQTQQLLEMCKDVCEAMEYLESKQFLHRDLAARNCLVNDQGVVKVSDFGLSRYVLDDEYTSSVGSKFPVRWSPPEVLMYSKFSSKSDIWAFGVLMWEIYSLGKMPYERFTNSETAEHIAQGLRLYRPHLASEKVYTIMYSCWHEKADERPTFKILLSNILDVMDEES

With `COc1cc2cn[nH]c2cc1-c1ccc(F)c2c(N)c(C(N)=O)cnc12`, the solubility kinetic at 24 h in [1] was 7.3 µg/mL (≈ 20.8 µM). In addition, the IC50 was 5.3 nM in series [2], more than 2000 nM in [3], 307 nM in series [4] and 150 nM in series [5]. In addition, the Ratio IC50 in the series filed under Homo sapiens [6] was 58; in the series filed under Homo sapiens [7], 170; in the series listed under Homo sapiens [8], more than 1000. For the same molecule, the remaining at 2 h, 1 µM in series [9] is 96%; in series [10], 88%. The half-life in series [11] was 1.2 h. The same molecule yielded a bioavailability in series [12] of 25%. In addition, in the series with Mus musculus, the result was Active. Also, the Activity result in series [13] was “Non-Toxic”.

What is called IC50 is the point on the concentration scale where inhibition reaches its midpoint. The term half-life denotes the time in which the quantity being followed falls by half. For orientation: bioavailability means dose-corrected exposure relative to a reference, in per cent.
